How the values were obtained:
[1] = target: Tumour suppressor p53/oncoprotein Mdm2 (Homo sapiens, UniProt Q00987); experiment: Inhibition of p53-MDM2 interaction by ELISA; format: protein assay
HeLa = experiment: Cellular uptake in human HeLa cells at 10 uM after 2 hrs by FACS analysis relative to control; format: ADME, cell-based
In short: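 HeLa cells were exposed to fluorescein-labelled peptides at 10 μM and analysed by flow cytometry (FACS). Uptake was read as mean cellular fluorescence, shown as representative histograms, and normalized for comparison between peptides.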

Chain of Tumour suppressor p53/oncoprotein Mdm2 (P04637 whole entry): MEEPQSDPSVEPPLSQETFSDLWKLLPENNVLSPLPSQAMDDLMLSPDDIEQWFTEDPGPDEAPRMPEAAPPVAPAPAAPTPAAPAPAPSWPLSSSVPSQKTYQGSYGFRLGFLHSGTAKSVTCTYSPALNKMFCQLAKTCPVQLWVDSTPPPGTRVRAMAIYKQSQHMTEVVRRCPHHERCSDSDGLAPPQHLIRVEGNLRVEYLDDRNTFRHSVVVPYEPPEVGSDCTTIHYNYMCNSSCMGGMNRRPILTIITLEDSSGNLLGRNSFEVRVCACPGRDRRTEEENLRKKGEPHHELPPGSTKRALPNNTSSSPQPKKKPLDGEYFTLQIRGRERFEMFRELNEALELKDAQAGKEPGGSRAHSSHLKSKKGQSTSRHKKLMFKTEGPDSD
Chain of Tumour suppressor p53/oncoprotein Mdm2 (Q00987 whole entry): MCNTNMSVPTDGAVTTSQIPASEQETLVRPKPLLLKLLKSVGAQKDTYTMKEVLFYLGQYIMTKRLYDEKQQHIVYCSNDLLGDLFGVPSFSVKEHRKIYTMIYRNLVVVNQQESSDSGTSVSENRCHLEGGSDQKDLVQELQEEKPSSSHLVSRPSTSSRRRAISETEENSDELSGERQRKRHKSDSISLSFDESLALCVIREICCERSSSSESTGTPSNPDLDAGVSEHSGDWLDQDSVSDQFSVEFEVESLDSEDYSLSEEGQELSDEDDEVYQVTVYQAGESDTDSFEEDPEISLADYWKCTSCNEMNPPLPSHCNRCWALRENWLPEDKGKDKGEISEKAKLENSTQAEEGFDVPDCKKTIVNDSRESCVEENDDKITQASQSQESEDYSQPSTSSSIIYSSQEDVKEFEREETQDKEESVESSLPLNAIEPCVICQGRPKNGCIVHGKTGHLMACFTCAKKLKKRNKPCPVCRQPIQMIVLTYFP

## CC(=O)N[C@@H](CC(C)C)C(=O)N[C@H](C(=O)N[C@@H](Cc1ccccc1)C(=O)N[C@H](CS)C(=O)N[C@@H](Cc1cnc[nH]1)C(=O)N[C@@H](Cc1ccc(O)cc1)C(=O)N[C@@H](Cc1c[nH]c2ccccc12)C(=O)N[C@@H](C)C(=O)N[C@@H](CCC(N)=O)C(=O)N[C@@H](CC(C)C)C(=O)N[C@@H](CS)C(=O)N[C@@H](CO)C(N)=O)[C@@H](C)O
[1]
  IC50: 13 nM

## CC(C)C[C@H](NC(=O)CCCCCNC(=O)c1ccccc1-c1c2ccc(=O)cc-2oc2cc(O)ccc12)C(=O)N[C@H](C(=O)N[C@@H](Cc1ccccc1)C(=O)N[C@H](CS)C(=O)N[C@@H](Cc1cnc[nH]1)C(=O)N[C@@H](Cc1ccc(O)cc1)C(=O)N[C@@H](Cc1c[nH]c2ccccc12)C(=O)N[C@@H](C)C(=O)N[C@@H](CCC(N)=O)C(=O)N[C@@H](CC(C)C)C(=O)N[C@@H](CS)C(=O)N[C@@H](CO)C(N)=O)[C@@H](C)O
HeLa
  Drug uptake: 3.3%

## CC(C)C[C@H](NC(=O)CCCCCNC(=O)c1ccccc1-c1c2ccc(=O)cc-2oc2cc(O)ccc12)C(=O)N[C@H](C(=O)N[C@@H](Cc1ccccc1)C(=O)N[C@@H](CS)C(=O)N[C@@H](Cc1cnc[nH]1)C(=O)N[C@@H](Cc1ccc(O)cc1)C(=O)N[C@@H](Cc1c[nH]c2ccccc12)C(=O)N[C@@H](C)C(=O)N[C@@H](CCC(N)=O)C(=O)N[C@@H](CC(C)C)C(=O)N[C@@H](CS)C(=O)N[C@@H](CO)C(N)=O)[C@@H](C)O
HeLa
  Drug uptake: 4.5%

## CC(=O)N[C@@H](CC(C)C)C(=O)N[C@H](C(=O)N[C@@H](Cc1ccccc1)C(=O)N[C@@H](CS)C(=O)N[C@@H](Cc1cnc[nH]1)C(=O)N[C@@H](Cc1ccc(O)cc1)C(=O)N[C@@H](Cc1c[nH]c2ccccc12)C(=O)N[C@@H](C)C(=O)N[C@@H](CCC(N)=O)C(=O)N[C@@H](CC(C)C)C(=O)N[C@@H](CS)C(=O)N[C@@H](CO)C(N)=O)[C@@H](C)O
[1]
  IC50: 57 nM
